In ChEMBL document CHEMBL1158582, “Novel DNA intercalators without basic side chains as efficient antitumor agents: design, synthesis and evaluation of benzo-[c,d]-indol-malononitrile derivatives” (Bioorg Med Chem, 2010):
pIC50: −log10 of the molar value. Calls of active or inactive are those of the source. The calls are words filed in the database; no cut-off is given here.

What was measured:
Nucleic Acid [1] = assay: Binding affinity to calf thymus DNA assessed as DNA intercalation at 100 uM by UV-visible spectrophotometry; format: nucleic-acid assay; conditions: Bos taurus; 25 uM; in the assay text read “at 25 uM” for “at 100 uM”
In short: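 UV–vis titration: compound fixed at 25 µM, CT DNA concentration increased; bathochromic shift and hypochromicity taken as the sign of intercalation, isosbestic point followed.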

Nucleic Acid [2] = assay: Induction of DNA damage-mediated relaxation of Escherichia coli super coiled pBR322 DNA assessed as formation of open circular form-2 DNA after 3 hrs under light condition by UV transilluminator; format: nucleic-acid assay
In short: (§1)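 Supercoiled pBR322 (25 ng/µL) in 20 mM Tris–HCl pH 7.5 with 50 µM compound under light irradiation for 3 h; irradiated DNA alone as control. Products resolved on 1% agarose in 0.5× TAE containing 0.5 µg/mL EB, 80 V, 1.5 h.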

Nucleic Acid [3] = assay: Induction of DNA damage-mediated relaxation of Escherichia coli super coiled pBR322 DNA assessed as formation of linear form-3 DNA after 12 hrs under dark condition by UV transilluminator; format: nucleic-acid assay
In short: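 Supercoiled pBR322 (25 ng/µL) in 20 mM Tris–HCl pH 7.5 with 50 µM compound, 12 h at 4 °C in the dark. Quenched with loading buffer; 1% agarose gel in 0.5× TAE with 0.5 µg/mL EB, 80 V, 1.5 h.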

SMMC-7721 = assay: Cytotoxicity against human SMMC7721 cells after 48 hrs by MTT assay; format: functional, cell-based; conditions: SMMC-7721, 48 h
In short: (§2)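 MTT assay, cells incubated 48 h with a range of compound concentrations. MTT (5 mg/mL in PBS) added, 3 h, formazan dissolved in lysis buffer (200 g/L SDS, 50% formamide, pH 4.7), absorbance read at 570 nm. At least three independent experiments; mean percent absorbance plotted against concentration to give IC50.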

MCF7 = assay: Cytotoxicity against human MCF7 cells after 48 hrs by MTT assay; format: functional, cell-based; conditions: MCF7, 48 h; in short: as §2
Nucleic Acid [4] = assay: Induction of DNA damage-mediated relaxation of Escherichia coli super coiled pBR322 DNA assessed as formation of linear form-3 DNA after 3 hrs under light condition by UV transilluminator; format: nucleic-acid assay; in short: as §1
Nucleic Acid [5] = assay: Binding affinity to DNA assessed as decrease in ethidium bromide fluorescence at 5 uM by fluorescence spectroscopy; format: nucleic-acid assay
In short: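 Fluorescence displacement of ethidium bromide bound to DNA; loss of EB fluorescence taken as displacement by the test agent. Compound alone with DNA measured as a control for the compound's own fluorescence.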

Nucleic Acid [6] = assay: Binding affinity to calf thymus DNA assessed as increase in DNA viscosity by viscometric titration; format: nucleic-acid assay; conditions: Bos taurus
In short: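 CT DNA sonicated 10 min and filtered through 0.45 µm membrane; DNA 100 µM. Titrations in an Ubbelohde viscometer in a thermostated bath held at 25 ± 0.1 °C.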

Row | Activity (Nucleic Acid [1]) | Activity (Nucleic Acid [5]) | Activity (Nucleic Acid [6]) | Structure (SMILES) | Activity (Nucleic Acid [2]) | Activity (Nucleic Acid [3]) | pIC50 (SMMC-7721) | pIC50 (MCF7) | Activity (Nucleic Acid [4])
1 | Active | – | – | CC(=O)n1c(=C(C#N)C#N)c2cccc3cccc1c32 | Active | Active | 6.94 | 8.52 | –
2 | inactive | – | – | N#CC(C#N)=c1c2cccc3cccc(c32)n1C(=O)c1ccccc1 | Active | Active | 5.06 | 4.82 | –
3 | – | – | – | C=CCn1c(=C(C#N)C#N)c2cccc3cccc1c32 | Active | Active | 6.76 | 5.33 | Active
4 | – | – | – | N#CC(C#N)=c1c2cccc3cccc(c32)n1CCBr | Active | Active | 6.68 | 5.27 | –
5 | – | – | – | N#CC(C#N)=c1c2cccc3cccc(c32)n1CCCCl | Active | Active | 6.45 | 5.16 | –
6 | – | – | – | N#CCn1c(=C(C#N)C#N)c2cccc3cccc1c32 | Active | Active | 6.59 | 4.87 | Active
7 | Active | Active | Active | C#CCn1c(=C(C#N)C#N)c2cccc3cccc1c32 | Active | Active | 6.14 | 4.90 | Active
